Calls of active or inactive are those of the source. The rule behind the calls is not given here.
Legend:
[1] = biological target: T1, Signal transducer and activator of transcription 3 (Homo sapiens, UniProt P40763); experiment: Inhibition of SH2 domain of Stat3 constitutive phosphorylation at Tyr705 in human MDA-MB-468 cells after 2 hrs by Western blotting; type: cell-based
Procedure, shortened: (§1)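 MDA-MB-468 cells (4×10^5/well, DMEM 10% FCS, overnight) given prodrug from freshly made 10 mM DMSO stock for 2 h. Lysates in Hepes pH 7.4 Triton buffer with phosphatase/protease inhibitors; 12 μg protein on 8% SDS-PAGE, PVDF, probed for pStat3 Y705 by ECL, then stripped and reprobed for total Stat3.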

[2] = biological target: T1, Signal transducer and activator of transcription 3; experiment: Binding affinity to SH2 domain of Stat3 by fluorescence polarization assay
Procedure, shortened: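 Recombinant Stat3, expressed and purified, tested against phosphopeptides and peptidomimetics in a fluorescence polarization competition assay. Affinity is reported as an inhibition constant (K_I).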

[3] = biological target: T1, Signal transducer and activator of transcription 3; experiment: Inhibition of SH2 domain of Stat3 constitutive phosphorylation at Tyr705 in human MDA-MB-468 cells at 5 uM after 8 hrs by Western blotting; type: cell-based
Procedure, shortened: (§2)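 MDA-MB-468 cells given a single 5 μM prodrug dose and harvested at set times; pTyr705 and total Stat3 by Western blot of 12 μg lysate protein on 8% SDS-PAGE.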

[4] = biological target: RAC-alpha serine/threonine-protein kinase (Homo sapiens) (UniProt P31749); experiment: Inhibition of EGF-induced Akt phosphorylation at Ser473 in human MDA-MB-468 cells at 5 uM treated 1.5 hrs before EGF challenge measured after 30 mins by Western blotting; type: cell-based
Procedure, shortened: (§3)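 MDA-MB-468 cells pretreated 1.5 h with prodrug (5 μM), then EGF 100 ng/mL for 30 min; lysates split onto three PVDF blots probed for phospho/total Stat3, pSer473/total Akt, and phospho/total Stat5.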

[5] = Cytotoxicity against human NCI-H528 cells assessed as cell growth inhibition at 5 to 10 uM after 72 hrs by MTT assay; type: functional
Procedure, shortened: (§4)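 Cell lines with constitutive Stat3 phosphorylation (melanoma, NSCLC) exposed to prodrug at 5–10 μM. Percent growth inhibition recorded.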

[6] = biological target: T2, Signal transducer and activator of transcription 1-alpha/beta (Homo sapiens) (UniProt P42224); experiment: Inhibition of IFN-gamma-induced Stat1 phosphorylation at Tyr701 in human MDA-MB-468 cells treated 1.5 hrs before IFN-gamma challenge measured after 30 mins by Western blotting; type: cell-based
T2 sequence (whole entry): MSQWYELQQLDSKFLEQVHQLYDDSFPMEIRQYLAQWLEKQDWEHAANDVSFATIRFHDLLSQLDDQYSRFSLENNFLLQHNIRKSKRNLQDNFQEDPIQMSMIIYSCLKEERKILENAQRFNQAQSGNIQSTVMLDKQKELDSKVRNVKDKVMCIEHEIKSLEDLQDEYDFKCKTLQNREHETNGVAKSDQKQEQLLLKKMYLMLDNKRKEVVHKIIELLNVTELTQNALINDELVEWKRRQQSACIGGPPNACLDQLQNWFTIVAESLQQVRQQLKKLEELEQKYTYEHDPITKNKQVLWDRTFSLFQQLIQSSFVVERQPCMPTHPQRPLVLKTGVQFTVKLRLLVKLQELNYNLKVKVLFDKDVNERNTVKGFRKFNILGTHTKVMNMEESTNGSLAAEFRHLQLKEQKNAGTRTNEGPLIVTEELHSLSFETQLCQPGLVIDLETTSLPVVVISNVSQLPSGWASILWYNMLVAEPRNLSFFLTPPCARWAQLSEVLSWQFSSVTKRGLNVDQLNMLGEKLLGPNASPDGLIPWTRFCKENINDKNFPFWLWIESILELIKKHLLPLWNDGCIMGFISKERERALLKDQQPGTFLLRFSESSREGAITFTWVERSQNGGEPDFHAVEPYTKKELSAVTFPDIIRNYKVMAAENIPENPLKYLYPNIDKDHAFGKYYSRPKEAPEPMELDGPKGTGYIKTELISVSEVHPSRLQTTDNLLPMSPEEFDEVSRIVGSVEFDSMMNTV
Procedure, shortened: (§5)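 MDA-MB-468 cells exposed to rising prodrug concentrations for 1.5 h, then interferon γ 25 ng/mL for 30 min; Western blot for pTyr701 and total Stat1.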

[7] = Cytotoxicity against human NCI-H1819 cells assessed as cell growth inhibition at 5 to 10 uM after 72 hrs by MTT assay; type: functional; procedure, shortened: as §4
A-375 = experiment: Cytotoxicity against human A375 cells assessed as cell growth inhibition at 5 to 10 uM after 72 hrs by MTT assay; type: functional; procedure, shortened: as §4
[8] = biological target: T1, Signal transducer and activator of transcription 3; experiment: Inhibition of SH2 domain of Stat3 constitutive phosphorylation at Tyr705 in human MDA-MB-468 cells at 0.5 uM after 2 hrs by Western blotting; type: cell-based; procedure, shortened: as §1
[9] = biological target: T1, Signal transducer and activator of transcription 3; experiment: Inhibition of SH2 domain of Stat3 constitutive phosphorylation at Tyr705 in human MDA-MB-468 cells at 5 uM after 4 hrs by Western blotting; type: cell-based; procedure, shortened: as §2
[10] = biological target: T1, Signal transducer and activator of transcription 3; experiment: Inhibition of SH2 domain of Stat3 constitutive phosphorylation at Tyr705 in human MDA-MB-468 cells at 5 uM after 30 mins by Western blotting; type: cell-based; procedure, shortened: as §2
MDA-MB-468 = experiment: Selectivity ratio of inhibition of IFNgamma-induced Stat1 phosphorylation at Tyr701 to inhibition of EGF-induced SH2 domain of Stat3 phosphorylation at Tyr705 in human MDA-MB-468 cells; type: cell-based
[11] = Cytotoxicity against human H1299 cells assessed as cell growth inhibition at 5 to 10 uM after 72 hrs by MTT assay; type: functional, NCI-H1299; procedure, shortened: as §4
NCI-H520 = experiment: Cytotoxicity against human NCI-H520 cells assessed as cell growth inhibition at 5 to 10 uM after 72 hrs by MTT assay; type: functional; procedure, shortened: as §4
[12] = biological target: T1, Signal transducer and activator of transcription 3; experiment: Inhibition of SH2 domain of Stat3 constitutive phosphorylation at Tyr705 in human MDA-MB-468 cells at 5 uM after 16 hrs by Western blotting; type: cell-based; procedure, shortened: as §2
[13] = biological target: Focal adhesion kinase 1 (Homo sapiens) (UniProt Q05397); experiment: Inhibition of constitutive FAK phosphorylation at Tyr861 in human MDA-MB-468 cells at 5 uM measured after 2 hrs by Western blotting
[14] = biological target: T1, Signal transducer and activator of transcription 3; experiment: Inhibition of EGF-induced SH2 domain of Stat3 phosphorylation at Tyr705 in human MDA-MB-468 cells at 5 uM treated 1.5 hrs before EGF challenge measured after 30 mins by Western blotting; type: cell-based; procedure, shortened: as §3
A549 = experiment: Cytotoxicity against human A549 cells assessed as cell growth inhibition at 5 to 10 uM after 72 hrs by MTT assay; type: functional; procedure, shortened: as §4
MeWo = experiment: Cytotoxicity against human MeWo cells assessed as cell growth inhibition at 5 to 10 uM after 72 hrs by MTT assay; type: functional; procedure, shortened: as §4
[15] = biological target: T2, Signal transducer and activator of transcription 1-alpha/beta (Homo sapiens); experiment: Inhibition of IFN-gamma-induced Stat1 phosphorylation at Tyr701 in human MDA-MB-468 cells at 5 uM treated 1.5 hrs before IFN-gamma challenge measured after 30 mins by Western blotting; type: cell-based; procedure, shortened: as §5
[16] = biological target: T3, Signal transducer and activator of transcription 5A (Homo sapiens) (UniProt P42229); experiment: Inhibition of EGF-induced SH2 domain of Stat5 phosphorylation at Tyr694 in human MDA-MB-468 cells at 5 uM treated 1.5 hrs before EGF challenge measured after 30 mins by Western blotting; type: cell-based; procedure, shortened: as §3
T3 sequence (whole entry): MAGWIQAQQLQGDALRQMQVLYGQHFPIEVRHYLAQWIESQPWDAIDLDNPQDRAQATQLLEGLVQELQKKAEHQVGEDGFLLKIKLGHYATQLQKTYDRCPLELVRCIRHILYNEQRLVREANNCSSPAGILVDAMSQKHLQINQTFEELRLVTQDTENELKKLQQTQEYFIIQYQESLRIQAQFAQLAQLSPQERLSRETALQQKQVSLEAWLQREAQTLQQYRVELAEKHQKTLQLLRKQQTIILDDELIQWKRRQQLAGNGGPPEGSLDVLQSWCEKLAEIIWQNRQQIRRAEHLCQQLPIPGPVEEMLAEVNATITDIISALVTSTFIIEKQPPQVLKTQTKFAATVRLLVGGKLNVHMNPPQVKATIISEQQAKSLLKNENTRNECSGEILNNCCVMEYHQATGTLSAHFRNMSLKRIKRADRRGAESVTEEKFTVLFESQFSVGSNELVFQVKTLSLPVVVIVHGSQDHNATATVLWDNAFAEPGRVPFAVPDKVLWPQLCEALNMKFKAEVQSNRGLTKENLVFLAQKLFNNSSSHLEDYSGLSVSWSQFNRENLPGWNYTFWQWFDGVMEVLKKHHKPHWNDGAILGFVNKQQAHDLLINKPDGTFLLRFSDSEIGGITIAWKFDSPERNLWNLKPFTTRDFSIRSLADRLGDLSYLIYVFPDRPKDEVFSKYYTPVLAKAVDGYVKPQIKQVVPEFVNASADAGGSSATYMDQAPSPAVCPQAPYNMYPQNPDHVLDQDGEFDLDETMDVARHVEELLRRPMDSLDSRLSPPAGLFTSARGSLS

T1 sequence (P40763 whole entry, the tested form may be a part): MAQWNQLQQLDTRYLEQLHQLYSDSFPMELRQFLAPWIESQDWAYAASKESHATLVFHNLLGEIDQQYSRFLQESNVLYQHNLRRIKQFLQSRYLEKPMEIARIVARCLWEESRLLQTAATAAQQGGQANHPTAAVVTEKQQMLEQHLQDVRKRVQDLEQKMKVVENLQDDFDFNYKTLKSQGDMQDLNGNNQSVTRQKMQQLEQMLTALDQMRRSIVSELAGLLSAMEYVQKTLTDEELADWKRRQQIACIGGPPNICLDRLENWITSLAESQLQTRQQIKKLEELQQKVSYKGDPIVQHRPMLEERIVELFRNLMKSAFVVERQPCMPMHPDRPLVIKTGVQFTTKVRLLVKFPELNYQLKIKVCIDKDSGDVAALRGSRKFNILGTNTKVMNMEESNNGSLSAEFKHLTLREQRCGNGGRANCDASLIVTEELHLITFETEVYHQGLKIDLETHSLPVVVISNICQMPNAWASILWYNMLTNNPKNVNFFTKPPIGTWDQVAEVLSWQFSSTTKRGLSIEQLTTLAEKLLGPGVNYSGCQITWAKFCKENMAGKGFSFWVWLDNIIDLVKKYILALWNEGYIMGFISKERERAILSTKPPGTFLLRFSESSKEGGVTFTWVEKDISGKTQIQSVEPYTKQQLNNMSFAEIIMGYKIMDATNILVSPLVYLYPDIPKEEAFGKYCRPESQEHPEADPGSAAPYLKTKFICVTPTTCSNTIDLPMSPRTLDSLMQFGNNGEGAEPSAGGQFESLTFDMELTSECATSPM
Focal adhesion kinase 1 (Homo sapiens), sequence (Q05397 2-1052 limits assumed): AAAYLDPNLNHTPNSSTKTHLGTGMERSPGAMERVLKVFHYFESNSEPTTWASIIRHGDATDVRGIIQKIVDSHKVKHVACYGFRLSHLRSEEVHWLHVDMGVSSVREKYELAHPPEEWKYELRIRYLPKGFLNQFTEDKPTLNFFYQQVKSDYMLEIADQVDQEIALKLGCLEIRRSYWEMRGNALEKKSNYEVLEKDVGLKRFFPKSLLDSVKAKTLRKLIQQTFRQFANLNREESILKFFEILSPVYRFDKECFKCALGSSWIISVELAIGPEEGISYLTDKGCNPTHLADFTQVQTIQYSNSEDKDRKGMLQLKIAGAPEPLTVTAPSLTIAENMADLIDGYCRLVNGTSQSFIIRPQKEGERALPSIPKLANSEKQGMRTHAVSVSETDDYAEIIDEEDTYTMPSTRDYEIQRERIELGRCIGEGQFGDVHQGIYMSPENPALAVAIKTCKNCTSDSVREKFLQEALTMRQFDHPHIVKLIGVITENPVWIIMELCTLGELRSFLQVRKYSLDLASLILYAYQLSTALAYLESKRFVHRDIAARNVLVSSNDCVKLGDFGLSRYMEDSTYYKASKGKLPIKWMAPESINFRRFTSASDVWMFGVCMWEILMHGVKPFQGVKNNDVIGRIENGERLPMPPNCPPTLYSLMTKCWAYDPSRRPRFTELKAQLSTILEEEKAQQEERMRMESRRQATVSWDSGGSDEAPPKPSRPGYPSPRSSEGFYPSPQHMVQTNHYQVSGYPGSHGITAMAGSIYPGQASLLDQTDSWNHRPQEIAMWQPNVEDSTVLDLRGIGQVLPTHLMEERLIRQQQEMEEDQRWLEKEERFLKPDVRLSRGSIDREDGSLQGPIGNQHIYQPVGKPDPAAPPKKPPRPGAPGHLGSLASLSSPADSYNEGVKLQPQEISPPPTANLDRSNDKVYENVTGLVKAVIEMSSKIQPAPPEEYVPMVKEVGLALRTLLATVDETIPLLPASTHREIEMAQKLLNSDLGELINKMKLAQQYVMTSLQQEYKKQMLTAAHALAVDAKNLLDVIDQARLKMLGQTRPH
RAC-alpha serine/threonine-protein kinase (Homo sapiens), sequence (P31749 whole entry): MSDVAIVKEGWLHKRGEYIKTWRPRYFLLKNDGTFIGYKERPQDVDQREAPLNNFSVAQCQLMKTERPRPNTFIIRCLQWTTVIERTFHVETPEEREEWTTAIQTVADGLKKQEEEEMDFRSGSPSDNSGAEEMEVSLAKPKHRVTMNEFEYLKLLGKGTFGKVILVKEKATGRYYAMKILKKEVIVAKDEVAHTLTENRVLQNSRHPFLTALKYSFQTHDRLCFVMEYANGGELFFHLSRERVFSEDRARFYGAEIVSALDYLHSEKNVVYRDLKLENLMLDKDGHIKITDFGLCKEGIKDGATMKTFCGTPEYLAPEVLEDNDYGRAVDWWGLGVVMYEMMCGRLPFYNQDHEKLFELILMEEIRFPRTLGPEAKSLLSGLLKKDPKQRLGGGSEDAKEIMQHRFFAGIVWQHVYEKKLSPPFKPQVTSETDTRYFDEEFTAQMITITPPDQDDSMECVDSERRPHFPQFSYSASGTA

CC(C)(C)C(=O)OCOP(=O)(OCOC(=O)C(C)(C)C)C(F)(F)c1ccc(/C=C/C(=O)N[C@H]2CCc3cccc4c3N(C2=O)[C@H](C(=O)N[C@@H](CCC(N)=O)C(=O)NCc2ccccc2)C4)cc1
inhibition [1]: Dose-dependent effect

C/C(=C\C(=O)N[C@@H](CC(C)C)C(=O)N1C[C@H]2C[C@H]2[C@H]1C(=O)N[C@H](C)CCC(N)=O)c1ccc(OP(=O)(O)O)cc1
Ki [2]: 83 nM

CCCC[C@H](NC(=O)/C=C(\C)c1ccc(OP(=O)(O)O)cc1)C(=O)N1C[C@H]2C[C@H]2[C@H]1C(=O)NCCNC(N)=O
Ki [2]: 46 nM

C/C(=C\C(=O)N[C@@H](CC(C)C)C(=O)N1C[C@H]2C[C@H]2[C@H]1C(=O)NCCOC(N)=O)c1ccc(OP(=O)(O)O)cc1
Ki [2]: 193 nM

C/C(=C\C(=O)N[C@H]1CCc2cccc3c2N(C1=O)[C@H](C(=O)N[C@@H](CCC(N)=O)C(=O)NCc1ccccc1)C3)c1ccc(OP(=O)(O)O)cc1
Ki [2]: 57 nM

C/C(=C\C(=O)N[C@@H](CC(C)C)C(=O)N1C[C@H]2C[C@H]2[C@H]1C(=O)N[C@@H](CCC(N)=O)C(=O)NCc1ccccc1)c1ccc(OP(=O)(O)O)cc1
Ki [2]: 43 nM

CCCC[C@H](NC(=O)/C=C(\C)c1ccc(C(F)(F)P(=O)(OCOC(=O)C(C)(C)C)OCOC(=O)C(C)(C)C)cc1)C(=O)N1C[C@H]2C[C@H]2[C@H]1C(=O)N[C@@H](CCC(N)=O)C(C)OCc1ccccc1 (stereo partly drawn)
inhibition [3]: Active
inhibition [4]: inactive
growth inhibition (GI) [5]: <20%
inhibition [6]: Dose-dependent effect
growth inhibition (GI) [7]: <20%
growth inhibition (GI) (A-375): <20%
inhibition [8]: Active
inhibition [9]: Active
inhibition [10]: Active
Ratio (MDA-MB-468): 10
growth inhibition (GI) [11]: <20%
growth inhibition (GI) (NCI-H520): <20%
inhibition [12]: inactive
inhibition [13]: inactive
inhibition [14]: Active
growth inhibition (GI) (A549): <20%
growth inhibition (GI) (MeWo): <20%
inhibition [15]: Active
inhibition [16]: inactive

CCCC[C@H](NC(=O)/C=C(\C)c1ccc(OP(=O)(O)O)cc1)C(=O)N1C[C@H]2C[C@H]2[C@H]1C(=O)N[C@H](C)CCC(N)=O
Ki [2]: 66 nM

C/C(=C\C(=O)N[C@@H](CC(C)C)C(=O)N1CCC[C@H]1C(=O)NCCOC(N)=O)c1ccc(OP(=O)(O)O)cc1
Ki [2]: 203 nM

CCCC[C@H](NC(=O)/C=C(\C)c1ccc(OP(=O)(O)O)cc1)C(=O)N1C[C@H]2C[C@H]2[C@H]1C(=O)NCCOC(N)=O
Ki [2]: 114 nM

Reference: ChEMBL document CHEMBL1773023, “Potent and selective phosphopeptide mimetic prodrugs targeted to the Src homology 2 (SH2) domain of signal transducer and activator of transcription 3” (J Med Chem, 2011)
